One data set concerns the target Cytochrome P450 2D6 (Homo sapiens, UniProt P10635). In words: Inhibition of human CYP2D6. Type of data set: ADME. In short, it runs like this:
(§1)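 Microsomes from human B-lymphoblastoid cells expressing one CYP isoform, with inhibitor at 3, 10 and 30 µmol/L. Buffer 80 mmol/L phosphate pH 7.4 (Tris-HCl pH 7.4 for CYP2C9) with 10 mmol/L MgCl2 and a NADPH-regenerating system. Inhibitor and substrate preincubated 5 min at 37 °C, then microsomes added to start. Marker reactions: tolbutamide hydroxylation (CYP2C8, CYP2C9), bufuralol 1'-hydroxylation (CYP2D6). Control was methanol alone.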

A further data set concerns the target Cytochrome P450 2C9 (Homo sapiens, UniProt P11712). In words: Inhibition of human CYP2C9. Type of data set: ADME. In short, it runs like this:
as §1

Data set [1] is described as follows: Tmax in Crl:CD(SD)IGS rat at 10 mg/kg, po by HPLC analysis. It counts as ADME, organism-based. Also on record: dose 10 mg/kg, route oral. Particulars: in vivo. In short, it runs like this: (§2)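 Non-fasted male Crl:CD(SD)IGS rats, 8 weeks old, n = 3. Dosed 1 mg/kg iv or 10 mg/kg po. Plasma sampled at 5 (iv only), 10 (iv only), 15, 30 min and 1, 2, 4, 8, 24 h. Plasma deproteinized with acetonitrile, supernatant dried under N2, taken up in mobile phase and analysed by HPLC on an ODS column. […] Mean ± SD.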

Data set [2] can be described thus: Oral bioavailability in Crl:CD(SD)IGS rat at 10 mg/kg by HPLC analysis. It counts as ADME, organism-based. Particulars: in vivo. In short, it runs like this:
as §2

Data set [3] in a line: AUC (0 to 24 hrs) in Crl:CD(SD)IGS rat at 10 mg/kg, po by HPLC analysis. It counts as ADME, organism-based. Also on record: time < 24 hr, dose 10 mg/kg, route oral. Particulars: plasma. In short, it runs like this:
(§3)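 Male non-fasted 8-week-old rats, n = 3; 1 mg/kg IV or 10 mg/kg oral. Plasma sampled at 5, 10, 15, 30 min and 1, 2, 4, 8, 24 h after IV dosing, or at 15, 30 min and 1, 2, 4, 8, 24 h after oral dosing. Plasma deproteinized with acetonitrile, dried under N₂, taken up in mobile phase, and analysed by reverse-phase HPLC on an ODS column.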

The target in a further data set is Cytochrome P450 3A4 (Homo sapiens, UniProt P08684). Briefly: Inhibition of human CYP3A4. It counts as ADME.
For a further data set, the target named is T1, Cytochrome P450c11B3 (Rattus norvegicus, UniProt Q64546).
T1 sequence (Q64546 whole entry): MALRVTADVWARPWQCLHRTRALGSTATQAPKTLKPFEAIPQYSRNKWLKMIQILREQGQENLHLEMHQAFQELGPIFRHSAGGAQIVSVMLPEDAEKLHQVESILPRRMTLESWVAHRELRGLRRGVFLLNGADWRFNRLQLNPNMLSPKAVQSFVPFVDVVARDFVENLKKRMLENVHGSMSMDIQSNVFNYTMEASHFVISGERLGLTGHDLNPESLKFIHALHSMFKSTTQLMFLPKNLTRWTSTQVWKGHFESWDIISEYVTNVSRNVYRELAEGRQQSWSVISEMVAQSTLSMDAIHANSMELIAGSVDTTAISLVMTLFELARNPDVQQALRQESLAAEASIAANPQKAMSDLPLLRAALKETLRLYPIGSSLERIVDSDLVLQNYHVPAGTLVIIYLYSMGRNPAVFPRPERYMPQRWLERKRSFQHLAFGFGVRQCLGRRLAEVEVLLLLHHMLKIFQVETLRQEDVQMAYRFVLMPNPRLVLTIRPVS
In words: Inhibition of 11-hydroxylase activity in Sprague-Dawley rat adrenal gland. Type of data set: tissue-based. In short, it runs like this: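 Mitochondrial fraction from SD rat adrenal glands, 4 µg protein, in 200 mM mannitol, 4.5 mM HEPES, 2.3 mM K phosphate pH 7.4, 0.1 mM EDTA, 0.03% BSA, 4.5 mM NADPH, 11 mM CaCl2. Substrate 10 nM [1,2-3H]-11-deoxycortisol. Test compound 1–1000 nM, diluted in DMF. Incubated 30 min at 37 °C, stopped with ethyl acetate. Final concentrations.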

In a further data set the target is T2, Cytochrome P450 2C8 (Homo sapiens, UniProt P10632).
T2 sequence (P10632 whole entry): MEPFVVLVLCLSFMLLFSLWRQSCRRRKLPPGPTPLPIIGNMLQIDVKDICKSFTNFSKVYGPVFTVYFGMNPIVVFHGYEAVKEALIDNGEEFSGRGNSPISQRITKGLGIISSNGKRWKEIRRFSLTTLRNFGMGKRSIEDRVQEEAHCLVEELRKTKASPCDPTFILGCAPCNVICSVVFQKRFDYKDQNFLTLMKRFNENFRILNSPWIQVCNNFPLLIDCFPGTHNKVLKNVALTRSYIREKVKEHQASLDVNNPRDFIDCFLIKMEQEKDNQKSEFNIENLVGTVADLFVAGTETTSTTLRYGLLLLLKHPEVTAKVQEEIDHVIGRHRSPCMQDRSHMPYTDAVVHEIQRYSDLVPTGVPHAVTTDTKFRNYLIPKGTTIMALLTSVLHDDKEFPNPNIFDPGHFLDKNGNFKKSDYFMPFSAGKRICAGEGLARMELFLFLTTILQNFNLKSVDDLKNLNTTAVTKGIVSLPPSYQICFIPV
Briefly: Inhibition of human CYP2C8. Type of data set: ADME. In short, it runs like this: as §1

Data set [4] addresses T3, Steroid 17-alpha-hydroxylase/17,20 lyase (Homo sapiens, UniProt P05093).
T3 sequence (P05093 whole entry): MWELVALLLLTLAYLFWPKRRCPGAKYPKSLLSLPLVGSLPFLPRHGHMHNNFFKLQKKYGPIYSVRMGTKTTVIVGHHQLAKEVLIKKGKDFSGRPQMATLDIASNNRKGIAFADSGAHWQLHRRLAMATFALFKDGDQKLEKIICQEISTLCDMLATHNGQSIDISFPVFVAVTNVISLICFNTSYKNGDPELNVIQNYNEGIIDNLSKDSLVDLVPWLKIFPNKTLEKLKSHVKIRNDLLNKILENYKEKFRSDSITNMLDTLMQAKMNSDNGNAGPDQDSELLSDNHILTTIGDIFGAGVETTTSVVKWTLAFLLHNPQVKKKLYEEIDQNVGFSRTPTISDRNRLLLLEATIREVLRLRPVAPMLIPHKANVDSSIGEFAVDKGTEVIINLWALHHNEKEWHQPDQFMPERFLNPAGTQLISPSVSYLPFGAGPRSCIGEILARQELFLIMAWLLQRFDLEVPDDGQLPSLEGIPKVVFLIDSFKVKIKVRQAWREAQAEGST
In words: Inhibition of 17,20 lyase activity in human. In short, it runs like this:
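Recombinant P450c17 (0.5 pmol) with cytochrome b5 (0.5 pmol) and NADPH-P450 reductase (20.8 ng) in 75 mM phosphate pH 7.4 with 1 mM MgCl2. Substrate 10 nM [1,2-3H]-17α-hydroxypregnenolone, 5 mM NADPH, compound 1–1000 nM. Incubated 15 min at 37 °C, ethyl acetate extraction, DHEA separated from substrate by silica TLC (cyclohexane–ethyl acetate 3:2). IC50 taken as 50% reduction in product.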

The nature of data set [5]: AUC (0 to 24 hrs) in Crl:CD(SD)IGS rat at 1 mg/kg, iv by HPLC analysis. The settings on record: plasma. Also on record: time < 24 hr, dose 1 mg/kg, route intravenous. Type of data set: ADME, organism-based. In short, it runs like this:
as §3

Data set [6] concerns the target T4, Steroid 17-alpha-hydroxylase/17,20 lyase (Rattus norvegicus, UniProt P11715).
T4 sequence (P11715 whole entry): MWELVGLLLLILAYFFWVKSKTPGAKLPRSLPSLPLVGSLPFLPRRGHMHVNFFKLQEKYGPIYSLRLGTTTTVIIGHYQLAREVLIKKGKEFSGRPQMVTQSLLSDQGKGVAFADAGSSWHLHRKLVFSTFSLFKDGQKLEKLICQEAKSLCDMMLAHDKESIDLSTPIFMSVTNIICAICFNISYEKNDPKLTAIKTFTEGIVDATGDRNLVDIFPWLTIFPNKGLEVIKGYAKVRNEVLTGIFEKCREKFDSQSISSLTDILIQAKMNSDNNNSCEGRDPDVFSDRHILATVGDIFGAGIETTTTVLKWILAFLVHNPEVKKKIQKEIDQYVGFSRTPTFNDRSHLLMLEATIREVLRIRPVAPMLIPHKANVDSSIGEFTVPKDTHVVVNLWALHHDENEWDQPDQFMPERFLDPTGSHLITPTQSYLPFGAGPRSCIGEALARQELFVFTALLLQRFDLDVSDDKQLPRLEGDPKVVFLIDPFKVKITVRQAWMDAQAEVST
Briefly: Inhibition of 17,20 lyase activity in Sprague-Dawley rat testicular microsomes. Set-up: species or system Testis. In short, it runs like this:
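Testicular microsomes from 13-week-old male SD rats (7 µg protein) in 75 mM phosphate buffer, pH 7.4, with 10 nM [1,2-3H]-17α-hydroxyprogesterone, 5 mM NADPH, and 1–1000 nM test compound (all final). Compounds were diluted in DMF and then in water. Incubation ran 15 min at 37 °C and was stopped with ethyl acetate. IC50 is the concentration that halves product formation.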

Data set [7] in a line: Cmax in Crl:CD(SD)IGS rat at 10 mg/kg, po by HPLC analysis. Type of data set: ADME, organism-based. Set-up: dose 10 mg/kg, route oral. Particulars: in vivo. In short, it runs like this: as §2

The term IC50 denotes the concentration needed to halve the response being measured. Higher therefore signals weaker potency in that assay. A word on the Tmax: it is the time at which the peak concentration occurs. As a reminder, the AUC(0-t) is exposure summed from dosing to a finite time, without extrapolation to infinity. Read a low AUC(0-t) as low exposure. One may read the Cmax as the highest concentration seen after dosing.

Cytochrome P450 3A4, sequence (P08684 whole entry): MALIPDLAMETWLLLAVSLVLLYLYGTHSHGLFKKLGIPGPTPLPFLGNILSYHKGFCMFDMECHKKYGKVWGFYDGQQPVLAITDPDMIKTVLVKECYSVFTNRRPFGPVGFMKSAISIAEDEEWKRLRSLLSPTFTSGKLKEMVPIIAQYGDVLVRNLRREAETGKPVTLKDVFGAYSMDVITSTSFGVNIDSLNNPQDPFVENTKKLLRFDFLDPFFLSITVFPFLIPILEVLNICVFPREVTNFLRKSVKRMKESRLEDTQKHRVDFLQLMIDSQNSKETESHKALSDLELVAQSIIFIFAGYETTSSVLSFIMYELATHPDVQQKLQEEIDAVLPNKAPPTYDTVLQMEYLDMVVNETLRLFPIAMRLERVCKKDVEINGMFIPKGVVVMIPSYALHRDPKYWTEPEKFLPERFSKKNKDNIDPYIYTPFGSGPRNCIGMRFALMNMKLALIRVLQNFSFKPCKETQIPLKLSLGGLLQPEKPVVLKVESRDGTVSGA
Cytochrome P450 2D6, sequence (P10635 whole entry, canonical isoform): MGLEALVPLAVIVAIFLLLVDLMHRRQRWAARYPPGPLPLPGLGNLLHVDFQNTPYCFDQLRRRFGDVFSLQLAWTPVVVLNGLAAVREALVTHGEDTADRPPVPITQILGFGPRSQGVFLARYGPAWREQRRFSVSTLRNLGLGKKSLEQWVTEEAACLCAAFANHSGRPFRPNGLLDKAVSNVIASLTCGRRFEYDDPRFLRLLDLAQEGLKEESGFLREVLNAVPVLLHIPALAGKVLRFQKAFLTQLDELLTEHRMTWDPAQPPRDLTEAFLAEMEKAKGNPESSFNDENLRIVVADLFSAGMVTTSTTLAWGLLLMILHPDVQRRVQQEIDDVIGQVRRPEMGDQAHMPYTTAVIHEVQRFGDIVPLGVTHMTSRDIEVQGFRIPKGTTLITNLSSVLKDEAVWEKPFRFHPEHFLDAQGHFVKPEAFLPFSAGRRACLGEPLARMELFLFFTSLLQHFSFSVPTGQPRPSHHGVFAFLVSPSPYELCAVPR
Cytochrome P450 2C9, sequence (P11712 whole entry): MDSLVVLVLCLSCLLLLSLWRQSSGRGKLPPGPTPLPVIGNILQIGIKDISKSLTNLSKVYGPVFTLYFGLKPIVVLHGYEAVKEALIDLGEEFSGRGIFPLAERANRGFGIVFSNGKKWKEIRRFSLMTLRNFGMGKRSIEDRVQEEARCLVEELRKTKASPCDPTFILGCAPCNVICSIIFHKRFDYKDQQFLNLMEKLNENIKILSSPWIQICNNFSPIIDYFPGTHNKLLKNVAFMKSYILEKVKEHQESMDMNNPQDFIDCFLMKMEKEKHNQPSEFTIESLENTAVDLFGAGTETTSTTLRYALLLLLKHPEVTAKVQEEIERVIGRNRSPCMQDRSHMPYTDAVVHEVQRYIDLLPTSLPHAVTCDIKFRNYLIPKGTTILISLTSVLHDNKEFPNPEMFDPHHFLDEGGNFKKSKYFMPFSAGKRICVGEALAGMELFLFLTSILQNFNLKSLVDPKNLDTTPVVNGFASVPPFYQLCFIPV

As to `CC(C)[C@](O)(c1ccc2c3c(ccc2c1)C(=O)N(C)C3)c1cnc[nH]1`, the IC50 is greater than 30 µM on Cytochrome P450 2D6; less than 3 µM at Cytochrome P450 2C9; greater than 10 µM on Cytochrome P450 3A4; greater than 1 µM on Cytochrome P450c11B3; 28 µM on Cytochrome P450 2C8; 0.019 µM in [4]. This compound registered an IC50 in data set [6] of less than 0.01 µM. The Tmax in data set [1] turned out to be 25.2 min. Besides, the bioavailability in [2] was 128%. Also, the results for the AUC(0-t) at 24 h in data set [3] and in data set [5] were 7320 ng·h/mL and 573 ng·h/mL, respectively. The same compound had a Cmax in data set [7] of 2940 ng/mL.

Source of the values: ChEMBL document CHEMBL1681730, “17,20-lyase inhibitors. Part 4: design, synthesis and structure-activity relationships of naphthylmethylimidazole derivatives as novel 17,20-lyase inhibitors” (Bioorg Med Chem, 2011).
